Assay outcomes (PubChem)
Shown is part of a subset that was picked to be rich in hits.
Xi reactivation – activators of X-chromosome reactivation in mouse fibroblasts | XiGFP mouse fibroblasts, % GFP-positive cells imaging, 3 d; cells co-treated with 5-aza-dC sensitizer; scaled so ellipticine positive control = 100% | activation, % at 7.58 µM | hit rate 0.055% among 360,000;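 active = mean normalized replicate activation at least 10% and every replicate at or above 10%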;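 also: 0% = median of on-plate neutral control wells and 100% = ellipticine 6 µM median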
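Assay system: SV40-immortalized XiGFP fibroblast cells, line 68-5-11; buffer or medium: DMEM plus 5-aza-dC sensitizer; compound: one concentration, pinned; timing: compounds 3 days, fix/stain 15 min at room temperature; benchmarks: positive control ellipticine, 6 µM final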
E-sel inducer – induces E-selectin expression in human endothelial cells. activation, % at 7.58 µM. AID 686992. HUVEC E-selectin immunofluorescence imaging; normalized: neutral wells 0, TNF-alpha wells 100. hit rate 0.37% among 260,000;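 active = mean E-selectin-positive cell signal at least 10% of the positive control, reached in at least 60% of replicates, without over 20% cell loss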
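Read-out basis: % PE-positive cells; Test system: HUVEC primary endothelial cells; Technique: immunofluorescence imaging; Dosing: single-point compound dose.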
Numbers without * were called inactive; . = no result given.

SMILES	Xi reactivation	E-sel inducer
C[C@H]1CN([C@@H](C)CO)C(=O)c2cc(NC(=O)Nc3ccc(F)cc3)ccc2O[C@H]1CN(C)S(=O)(=O)c1cccs1	-0.2	26.5*
C[C@H]1CN([C@@H](C)CO)C(=O)Cc2cc(NS(C)(=O)=O)ccc2O[C@H]1CN(C)Cc1ccncc1	0.0	-2.9
COc1cc(CN2CC3(CN(C(=O)c4ccc5c(c4)OCO5)C3)c3c(n(C)c4cc(OC)ccc34)[C@H]2CO)cc(OC)c1	0.2	-0.4
COc1cc2sc(-c3ccccc3OC)c(-c3ccc(O)cc3)c2cc1OC	0.0	0.7
N#Cc1ccc(NCC(=O)N2CCN(S(=O)(=O)c3ccccc3)CC2)cc1	0.0	0.0
CC(C)NC(=O)Nc1cccc2c1O[C@@H](CN(C)Cc1ccccc1)[C@@H](C)CN([C@@H](C)CO)C2=O	-1.0	-0.1
CC(C)NC(=O)Nc1cccc2c1O[C@@H](CN(C)Cc1ccc(C(F)(F)F)cc1)[C@@H](C)CN([C@H](C)CO)C2=O	0.1	52.8*
COC(=O)c1cc(S(=O)(=O)NCC2CCN(Cc3ccc(F)cc3)CC2)c[nH]1	0.0	.
CC(=O)Nc1ccc2c(c1)CC(=O)N(C)C[C@@H](C)[C@@H](CN(C)C(=O)NC(C)C)O2	0.2	.
O=C(C[C@H]1C=C[C@H](NC(=O)c2ccccc2)[C@H](CO)O1)NCc1ccc(Oc2ccccc2)cc1	-0.2	-0.4
CC(C)NC(=O)N(C)C[C@@H]1Oc2ccc(NC(=O)CCCN(C)C)cc2C(=O)N([C@@H](C)CO)C[C@@H]1C	0.1	-16.6
COc1cccc(NC(=S)NCc2ccc3c(c2)cc(C)n3C)c1	0.1	0.2
COc1ccc(/C=C\c2onc(C)c2S(=O)(=O)N2CCC(C(=O)NCc3ccco3)CC2)cc1	11.0*	-0.1
COc1ccc2sc(-c3ccccc3OC)c(-c3ccc(O)cc3)c2c1	0.0	41.6*
C[C@@H]1CN([C@H](C)CO)C(=O)Cc2cc(NC(=O)c3ccncc3)ccc2O[C@H]1CN(C)C(=O)Nc1ccc(C(F)(F)F)cc1	-0.2	19.8
C/C=C/c1cnc2c(c1)C(=O)N([C@@H](C)CO)C[C@H](C)[C@H](CN(C)C(=O)C1CCC1)O2	-0.1	5.3
CCOc1ccccc1NC(=O)N1CCC(NC(=O)c2cccc(C)c2)CC1	.	-0.3
CC(=O)N(C)C[C@@H]1Oc2ccccc2C(=O)N(C)C[C@H]1C	0.3	.
O=C(c1ccccn1)N1CC(=O)N2[C@H](CO)[C@@H](c3ccc(C#Cc4ccccc4)cc3)[C@@H]2C1	0.4	0.0
O=C1NC(=O)C2(COC(c3cccc([N+](=O)[O-])c3)OC2)S1 (stereo not given)	0.0	533.4*
C[C@H](CO)N1C[C@H](C)[C@H](CN(C)Cc2ccc(C(F)(F)F)cc2)Oc2c(NS(C)(=O)=O)cccc2C1=O	0.0	-4.2
C[C@H](CO)N1C[C@H](C)[C@H](CN(C)Cc2ccncc2)Oc2ccc(NC(=O)CCC(F)(F)F)cc2CC1=O	0.0	314.2*
COc1ccc2c3c(n(C)c2c1)[C@@H](CO)N(C(C)=O)CC31CN(C(=O)NC(C)C)C1	0.2	.
COC(=O)C[C@H]1C[C@H]2c3cc(NC(=O)Nc4ccc(OC)cc4)ccc3O[C@H]2[C@@H](CO)O1	0.0	.
CN(C)c1ccc(C=c2c3ccccc3n3c2cc(-c2ccc(Cl)cc2)[n+]3C)cc1	0.5	121.5*
SMILES	Xi reactivation	E-sel inducer
C[C@H]1CN([C@@H](C)CO)C(=O)c2cc(NC(=O)Cn3cnnn3)ccc2O[C@@H]1CN(C)S(=O)(=O)c1ccccc1	0.1	1.9
CCCCn1nc(NC(=O)CC(C)C)c2cc3cc(OC)ccc3nc21	0.2	55.6*
C[C@@H]1CN([C@@H](C)CO)C(=O)Cc2cc(NS(=O)(=O)c3ccc(Cl)cc3)ccc2O[C@@H]1CN(C)C(=O)NC1CCCCC1	-0.8	-1.7
Cc1cc([N+](=O)[O-])nn1CC(=O)NCCCN1CCOCC1	0.4	26.7*
COc1ccc(S(=O)(=O)Nc2ccc3c(c2)CC(=O)N([C@@H](C)CO)C[C@@H](C)[C@@H](CN(C)C(=O)NC2CCCCC2)O3)cc1	0.3	74.2*
CCNC(=O)C[C@@H]1CC[C@H]2[C@@H](COc3ccc(NC(=O)Nc4ccc(F)cc4)cc3C(=O)N2C)O1	0.0	84.2*
CC(=O)Nc1cccc(NC(=S)Nc2ccc(F)c(Cl)c2)c1	0.0	4.1
COc1ccc2c3c(n(C)c2c1)[C@H](CO)N(C(=O)CN(C)C)CC31CN(C(=O)CN(C)C)C1	0.3	.
Cc1cc2cc(CNC(=O)Nc3cccc(Cl)c3)ccc2n1C	0.2	32.9*
C[C@@H]1CCCCO[C@@H](CN(C)Cc2ccc(C(=O)Nc3ccccc3N)cc2)[C@@H](C)CN([C@@H](C)CO)C(=O)c2cc(N(C)C)ccc2O1	-0.1	.
CNC(=O)C[C@H]1CC[C@H]2[C@@H](COc3ccc(NC(=O)c4cccc(F)c4)cc3C(=O)N2C)O1	0.0	91.9*
COc1cccc(CNC(=O)c2ccc(OC)c(S(=O)(=O)NC3CCCC3)c2)c1	0.0	1.0
CCOc1ccc2[nH]cc(S(=O)(=O)c3ccc(C)cc3)c(=O)c2c1	0.0	1.7
